Measured values reported in ChEMBL document CHEMBL3421540, “Ensemble-based virtual screening for cannabinoid-like potentiators of the human glycine receptor α1 for the treatment of pain” (J Med Chem, 2015).
pEC50: −log10 of the molar value. Activity calls are given as the source filed them. The calls are words filed in the database; no cut-off is given here.

Key:
Type in all cases: cell-based
[1] = molecular target: T1, Glycine receptor subunit alpha-1 (Homo sapiens) (UniProt P23415); experiment: Potentiation of human GlyR-alpha1 expressed in Xenopus laevis oocytes assessed as induction of glycine-activated currents at 1 uM after 1 to 4 days by two-electrode voltage clamp assay relative to control
T1 sequence (whole entry): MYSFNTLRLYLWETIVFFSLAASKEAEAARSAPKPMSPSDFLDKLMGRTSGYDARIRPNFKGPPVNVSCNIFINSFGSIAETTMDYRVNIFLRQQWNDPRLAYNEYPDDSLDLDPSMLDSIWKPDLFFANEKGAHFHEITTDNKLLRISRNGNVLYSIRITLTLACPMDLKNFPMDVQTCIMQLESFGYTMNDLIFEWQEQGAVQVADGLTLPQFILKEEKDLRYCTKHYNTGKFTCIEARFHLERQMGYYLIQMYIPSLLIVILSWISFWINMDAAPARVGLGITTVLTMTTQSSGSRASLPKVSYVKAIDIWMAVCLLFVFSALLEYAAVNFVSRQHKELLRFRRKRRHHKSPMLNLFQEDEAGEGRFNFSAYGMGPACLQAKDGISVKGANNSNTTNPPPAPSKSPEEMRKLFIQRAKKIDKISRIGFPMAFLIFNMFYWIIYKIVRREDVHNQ
Outline: (§1)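 RNA for hGlyR-α1 (25−50 ng) injected into stage 5−6 Xenopus laevis oocytes held at 17 °C in modified Barth's solution; two-electrode voltage clamp 1−4 days post-injection at −60 mV holding potential. Bath: 96 mM NaCl, 2 mM KCl, 1.8 mM CaCl2, 1 mM MgCl2, 5 mM HEPES, pH 7.0. Compound coapplied with glycine at EC5; potentiation of current scored.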

[2] = molecular target: T2, Glycine receptor subunit alpha-1 (Homo sapiens, UniProt P23415); experiment: Potentiation of human GlyR-alpha1 expressed in Xenopus laevis oocytes assessed as induction of glycine-activated currents after 1 to 4 days by two-electrode voltage clamp assay
T2 sequence (P23415 whole entry): T1 sequence (whole entry)
Outline: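 hGlyR-α1 RNA (25−50 ng) injected into stage 5−6 Xenopus oocytes, held at 17 °C in modified Barth's solution. Recorded 1−4 days later by two-electrode voltage clamp at −60 mV in 96 mM NaCl, 2 mM KCl, 1.8 mM CaCl2, 1 mM MgCl2, 5 mM HEPES, pH 7.0. Compounds coapplied with glycine at EC5, up to 10 μM. EC50 values also derived.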

[3] = molecular target: T1, Glycine receptor subunit alpha-1 (Homo sapiens); experiment: Potentiation of human GlyR-alpha1 expressed in Xenopus laevis oocytes assessed as induction of glycine-activated currents at 10 uM after 1 to 4 days by two-electrode voltage clamp assay relative to control; outline: as §1
[4] = molecular target: Neuronal acetylcholine receptor subunit alpha-7 (Homo sapiens) (UniProt P36544); experiment: Modulation of human alpha7 nAChR expressed in Xenopus laevis oocytes assessed as effect on acetylcholine-induced currents at 10 uM after 1 to 4 days by two-electrode voltage clamp assay relative to control
Outline: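 α7 nAChR RNA (25−50 ng) injected into stage 5−6 Xenopus oocytes, kept at 17 °C in modified Barth's solution. Two-electrode voltage clamp at −60 mV, 1−4 days post-injection. Bath: 96 mM NaCl, 2 mM KCl, 1.8 mM CaCl2, 1 mM MgCl2, 5 mM HEPES, pH 7.0. Compound coapplied with acetylcholine at EC50, used because of fast desensitization.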

Neuronal acetylcholine receptor subunit alpha-7 (Homo sapiens), sequence (P36544 whole entry): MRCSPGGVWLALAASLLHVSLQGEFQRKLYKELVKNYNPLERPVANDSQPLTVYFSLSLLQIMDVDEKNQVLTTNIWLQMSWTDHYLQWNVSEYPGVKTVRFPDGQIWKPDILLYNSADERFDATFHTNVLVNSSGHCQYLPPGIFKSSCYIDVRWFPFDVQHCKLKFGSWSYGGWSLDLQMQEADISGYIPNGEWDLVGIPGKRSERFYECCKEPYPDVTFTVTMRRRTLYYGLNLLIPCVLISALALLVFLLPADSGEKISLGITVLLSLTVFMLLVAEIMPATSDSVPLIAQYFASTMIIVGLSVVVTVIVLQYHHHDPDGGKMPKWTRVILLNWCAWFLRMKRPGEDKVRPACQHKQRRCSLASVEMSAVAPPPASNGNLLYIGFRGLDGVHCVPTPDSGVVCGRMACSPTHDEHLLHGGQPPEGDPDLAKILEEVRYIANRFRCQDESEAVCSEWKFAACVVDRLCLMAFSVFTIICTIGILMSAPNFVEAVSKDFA

Row | Structure (SMILES) | Activity [1] [%] | pEC50 [2] | %max [3] [%] | Activity [4]
1 | Cc1nc2n(c(=O)c1CCN1CCC(c3noc4cc(F)ccc34)CC1)CCCC2 [RISPERIDONE] | 180 | 6.49 | 190 | inactive
2 | CCCCCc1cc(O)c2c(c1)OC(C)(C)[C@@H]1CCC(C)=C[C@@H]21 [DRONABINOL] | 162 | 5.89 | 260 | –
3 | COc1cc(OC)c(NC(=O)Nc2cc(C)on2)cc1Cl | 102 | – | 103 | –
4 | C[C@@H](NCCCc1cccc(C(F)(F)F)c1)c1cccc2ccccc12 | 182 | 6.49 | 210 | inactive
5 | CC1=C(CC(=O)O)c2cc(F)ccc2/C1=C\c1ccc([S+](C)[O-])cc1 (centres undefined) | – | 6.42 | – | inactive
6 | CNC(=O)c1cc(Oc2ccc(NC(=O)Nc3ccc(Cl)c(C(F)(F)F)c3)c(F)c2)ccn1 [REGORAFENIB] | 116 | 5.74 | 200 | –
7 | C=C1CC[C@H](O)C/C1=C/C=C1\CCC[C@]2(C)[C@@H]([C@H](C)CCCC(C)C)CC[C@@H]12 [CHOLECALCIFEROL] | 216 | 6.40 | 220 | inactive
8 | O=C1NCN(c2ccccc2)C12CCN(CCCC(c1ccc(F)cc1)c1ccc(F)cc1)CC2 | – | 5.92 | – | –
9 | C[C@]12C=CC(=O)N[C@@H]1CC[C@@H]1[C@@H]2CC[C@]2(C)[C@@H](C(=O)Nc3cc(C(F)(F)F)ccc3C(F)(F)F)CC[C@@H]12 [DUTASTERIDE] | – | 6.48 | – | inactive
10 | COc1ccc(-c2ccc3cc(C(=O)O)ccc3c2)cc1C12CC3CC(CC(C3)C1)C2 | 172 | 5.89 | 260 | inactive
11 | OC(c1cc(C(F)(F)F)nc2c(C(F)(F)F)cccc12)C1CCCCN1 (centres undefined) [MEFLOQUINE] | 126 | 5.60 | 220 | –
12 | Cc1nc2c([nH]1)-c1ccccc1N(C(=O)c1ccc(NC(=O)c3ccccc3-c3ccccc3)cc1)CC2 | 106 | – | 107 | –
13 | COc1ccc(CCN2CCC(Nc3nc4ccccc4n3Cc3ccc(F)cc3)CC2)cc1 [ASTEMIZOLE] | 122 | 5.38 | 280 | –
14 | CCCc1nc2c(C)cc(-c3nc4ccccc4n3C)cc2n1Cc1ccc(-c2ccccc2C(=O)O)cc1 | 120 | 5.49 | 210 | –
15 | O=c1[nH]c2ccccc2n1C1CCN(CCCC(c2ccc(F)cc2)c2ccc(F)cc2)CC1 [PIMOZIDE] | 219 | 5.77 | 510 | inactive
